# Results published in PMC7704123 (Journal of natural products, 2020).
# Legend:
# Format in all cases: cell-based, human
# [1] = tested on: mTORC1 signaling in MDA-MB-453 cells; assay: Immunoblotting of mTORC1 signaling pathway; conditions: immunoblot
# Procedure, shortened: (§1)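 Cells (IMEM, 5% FBS) exposed to 100 nM test compound, 100 nM oligomycin, 10 nM rapamycin or DMSO vehicle for 2, 6 or 18 h. Scraped whole-cell lysates with PMSF, Na3VO4 and protease inhibitors; 10 μg protein per lane on 10% Bis-Tris SDS-PAGE, PVDF transfer. Blots probed for phospho/total AKT S473, mTOR S2448, S6K T389, RPS6 S235/236, 4E-BP1 T37/46 and GAPDH; IRDye infrared detection; two independent experiments.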
# [2] = tested on: mTORC1 signaling in MDA-MB-231 cells; assay: Immunoblotting of mTORC1 signaling pathway; conditions: immunoblot
# Procedure, shortened: as §1
# [3] = tested on: MDA-MB-453 and SUM185PE cells; assay: SRB assay, LAR subtype TNBC cell lines taken together; conditions: MDA-MB-453 and SUM185PE versus MDA-MB-231, HCC1806 and HCC70, Figure 7C
# Procedure, shortened: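 Cells seeded at predetermined densities, left to adhere, then given test compound or DMSO vehicle for 48 h. Fixed, stained with sulforhodamine B, absorbance read at 560 nm. MDA-MB-453, MDA-MB-231 and SUM185PE were grown in IMEM with 5% FBS; HCC1806 and HCC70 in RPMI-1640 with 5% FBS. Proliferation taken relative to vehicle; GI50 by non-linear regression; three independent experiments, each in triplicate.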
# [4] = 100 nM oligomycin, 2, 6 or 18 h
SMILES,"mTOR signaling ([1]; 10 nM rapamycin, 2, 6 or 18 h)","mTOR signaling ([2]; 10 nM rapamycin, 2, 6 or 18 h)",growth of LAR cells as compared to other TNBC cell lines [3],"mTOR activity (RPS6 and S6K phosphorylation) [1, 4]","mTOR activity (RPS6 and S6K phosphorylation) [2, 4]"
CO[C@H]1C[C@@H]2CC[C@@H](C)[C@@](O)(O2)C(=O)C(=O)N2CCCC[C@H]2C(=O)O[C@H]([C@H](C)C[C@@H]2CC[C@@H](O)[C@H](OC)C2)CC(=O)[C@H](C)/C=C(\C)[C@@H](O)[C@@H](OC)C(=O)[C@H](C)C[C@H](C)/C=C/C=C/C=C/1C [Rapamycin],inhibited mTOR signaling in both cell lines,inhibited mTOR signaling in both cell lines,–,–,–
CC[C@H]1/C=C/C=C/C[C@@H](C)[C@H](O)[C@@](C)(O)C(=O)[C@@H](C)[C@H](O)[C@@H](C)C(=O)[C@@H](C)[C@H](O)[C@@H](C)/C=C/C(=O)O[C@@H]2[C@H](C)[C@H](CC1)O[C@]1(CC[C@H](C)[C@H](C[C@@H](C)O)O1)[C@H]2C [oligomycin],–,–,selectively inhibited the growth,selectively inhibited mTOR activity,but not in the resistant MDA-MB-231 cells
